Drawing on ChEMBL document CHEMBL1909537, “1-Aryl-5-(1H-pyrrol-1-yl)-1H-pyrazole-3-carboxamide: an effective scaffold for the design of either CB1 or CB2 receptor ligands” (Eur J Med Chem, 2011), this text covers Ratio Ki, Ki and Activity for 20 compounds.

Test [1] is filed under the species Homo sapiens. Description: Selectivity index, ratio of Ki for recombinant human CB2 receptor to Ki for recombinant human CB1 receptor. In short, it runs like this:
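Index computed as Ki(CB2)/Ki(CB1). Each Ki comes from [3H]-CP-55,940 displacement on transfected HEK membranes (0.14 nM radioligand for CB1, 0.084 nM for CB2) via Cheng-Prusoff.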

For another test, the target named is Cannabinoid receptor 1 (Homo sapiens, UniProt P21554). Put plainly: Displacement of [3H]CP-55,940 from recombinant human CB1 receptor expressed in HEK cells. The format is cell-based, HEK293. In short, it runs like this: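 Competition binding on membranes of HEK cells transfected with human CB1, using [3H]-CP-55,940 at 0.14 nM (radioligand Kd 0.18 nM). Displacement curves give IC50, converted to Ki by the Cheng-Prusoff equation. Reference ligands run in parallel.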
In general terms: In a radioligand displacement assay an active substance lowers the binding of a labelled ligand.

For test [2], the system named is Rattus norvegicus. Put plainly: Reduction in water intake in Wistar rat at 2 mg/kg, ip administered 30 mins before lights off measured 6 hrs after lights off relative to vehicle-treated control. In kind it is functional, organism-based. Also on record: dose 2 mg/kg. In short, it runs like this:
(§1)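 Wistar rats had free access to 1% w/v sucrose solution, water and regular chow. On test day they were split into groups of n = 15, matched on body weight and on sucrose and food intake over the prior 3 days. Drug was suspended in saline with 0.05% v/v Tween 80 and given ip at 0, 1 or 2 mg/kg (3 mL/kg), 30 min before lights off. Data were analysed by ANOVA with Newman-Keuls test.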

Test [3] has as its system Rattus norvegicus. Description: Reduction in sucrose intake in Wistar rat at 2 mg/kg, ip administered 30 mins before lights off measured 6 hrs after lights off relative to vehicle-treated control. The following applies: route intraperitoneal. In kind it is functional. Also on record: scale not given: the % may be the effect or the level left. The method, boiled down:
as §1

The target in the next test is Cannabinoid receptor 2 (Homo sapiens, UniProt P34972). Description: Displacement of [3H]CP-55,940 from recombinant human CB2 receptor expressed in HEK cells. In kind it is cell-based, HEK293. The method, boiled down: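 Competition binding on membranes of HEK cells transfected with human CB2, using [3H]-CP-55,940 at 0.084 nM (radioligand Kd 0.31 nM). Displacement curves give IC50, converted to Ki by the Cheng-Prusoff equation. Reference ligands run in parallel.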

The species entered for test [4] is Homo sapiens. Put plainly: Selectivity index, ratio of Ki for recombinant human CB1 receptor to Ki for recombinant human CB2 receptor. The method, boiled down: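 Index computed as Ki(CB1)/Ki(CB2). Each Ki comes from [3H]-CP-55,940 displacement on transfected HEK membranes (0.14 nM radioligand for CB1, 0.084 nM for CB2) via Cheng-Prusoff.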
Test [5] deals with Rattus norvegicus. Put plainly: Reduction in food intake in Wistar rat at 2 mg/kg, ip administered 30 mins before lights off measured 6 hrs after lights off relative to vehicle-treated control. In kind it is functional, organism-based. Also on record: dose 2 mg/kg. In short, it runs like this: as §1

Molecules are shown by their SMILES. pKi: −log10 of the molar value. Calls of active or inactive are those of the source. The calls are words filed in the database; no cut-off is given here.

Sequence of Cannabinoid receptor 1 (P21554 whole entry): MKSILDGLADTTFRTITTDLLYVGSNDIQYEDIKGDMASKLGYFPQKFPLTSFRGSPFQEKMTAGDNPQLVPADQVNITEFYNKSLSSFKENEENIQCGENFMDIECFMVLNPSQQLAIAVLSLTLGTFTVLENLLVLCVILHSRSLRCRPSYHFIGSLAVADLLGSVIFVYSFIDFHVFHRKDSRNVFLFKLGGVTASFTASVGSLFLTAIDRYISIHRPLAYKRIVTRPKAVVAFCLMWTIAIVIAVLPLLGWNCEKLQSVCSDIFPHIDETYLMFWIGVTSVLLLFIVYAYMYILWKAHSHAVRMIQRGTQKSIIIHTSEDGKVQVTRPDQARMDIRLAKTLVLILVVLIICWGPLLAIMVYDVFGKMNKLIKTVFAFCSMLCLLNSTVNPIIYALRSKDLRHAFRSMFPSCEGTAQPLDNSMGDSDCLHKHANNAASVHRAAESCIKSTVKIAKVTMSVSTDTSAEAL
Sequence of Cannabinoid receptor 2 (P34972 whole entry): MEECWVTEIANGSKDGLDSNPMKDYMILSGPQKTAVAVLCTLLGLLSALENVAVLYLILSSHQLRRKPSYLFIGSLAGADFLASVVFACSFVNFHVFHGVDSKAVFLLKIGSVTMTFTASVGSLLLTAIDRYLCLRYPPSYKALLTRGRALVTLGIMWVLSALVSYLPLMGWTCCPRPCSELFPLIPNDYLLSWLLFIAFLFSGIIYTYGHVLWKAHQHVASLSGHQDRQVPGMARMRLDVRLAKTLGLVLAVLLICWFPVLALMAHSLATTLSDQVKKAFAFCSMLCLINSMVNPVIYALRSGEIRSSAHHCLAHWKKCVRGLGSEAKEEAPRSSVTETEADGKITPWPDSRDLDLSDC

On to `Cc1c(C(=O)NC2CCCCC2)nn(-c2ccc(Cl)cc2Cl)c1-n1cc2c(c1)CCCC2`, for which the Ratio Ki in the test filed under Homo sapiens [1] came out at 164; in the test listed under Homo sapiens [4], 0.006. Also, the results for the pKi on Cannabinoid receptor 1 and on Cannabinoid receptor 2 were 8.64 and 6.42, respectively. The result with Rattus norvegicus [2] and in the test with Rattus norvegicus [5] was inactive. For the same compound, the Activity with Rattus norvegicus [3] stood at 25%.

As for `CCc1ccc(CC)n1-c1c(C)c(C(=O)NCc2ccc(Cl)c(Cl)c2)nn1-c1ccc(Cl)c(Cl)c1`, the pKi at Cannabinoid receptor 1 and on Cannabinoid receptor 2 was < 5.00 throughout.

As for `Cc1c(C(=O)NC2CCCCC2)nn(-c2ccc(Cl)c(Cl)c2)c1-n1cccc1Cl`, the Ratio Ki was found to be 0.11 in the test listed under Homo sapiens [1] and 9.56 in the test filed under Homo sapiens [4]. The pKi on Cannabinoid receptor 1 is 8.07; on Cannabinoid receptor 2, 9.05.

Consider `Cc1c(C(=O)NCc2ccc(Cl)c(Cl)c2)nn(-c2ccc(Cl)cc2Cl)c1-n1cccc1Cl`, for which the Ratio Ki amounted to 3.9 in the test listed under Homo sapiens [1] and 0.26 in the test filed under Homo sapiens [4]. The pKi at Cannabinoid receptor 1 was 7.60; on Cannabinoid receptor 2, 7.01.

For `Cc1c(C(=O)NC2CCCCC2)nn(-c2ccc(Cl)c(Cl)c2)c1-n1c(Cl)ccc1Cl`, the Ratio Ki in the test listed under Homo sapiens [1] came out at 0.23; in the test filed under Homo sapiens [4], 4.31. Further, the pKi is 8.25 at Cannabinoid receptor 1 and 8.89 on Cannabinoid receptor 2.

`Cc1c(C(=O)NCc2ccc(Cl)c(Cl)c2)nn(-c2ccc(Cl)c(Cl)c2)c1-n1c(Cl)ccc1Cl`: the Ratio Ki worked out at 2.9 in the test filed under Homo sapiens [1] and 0.34 in the test listed under Homo sapiens [4]. Also, the pKi is 7.25 on Cannabinoid receptor 1 and 6.79 on Cannabinoid receptor 2.

As for `Cc1c(C(=O)NC2CCCCC2)nn(-c2ccc(Cl)cc2Cl)c1-n1c(Cl)ccc1Cl`, the Ratio Ki came out at 2 in the test filed under Homo sapiens [1] and 0.49 in the test listed under Homo sapiens [4]. Besides, the figures for the pKi at Cannabinoid receptor 1 and on Cannabinoid receptor 2 were 8.03 and 7.72, respectively.

Turning to `CCc1c(C(=O)NC2CCCCC2)nn(-c2ccc(Cl)c(Cl)c2)c1-n1c(C)ccc1C`, the Ratio Ki in the test listed under Homo sapiens [1] amounted to 0.035; in the test listed under Homo sapiens [4], 28.2. In addition, the negative logarithm of the Ki (pKi) is 7.32 at Cannabinoid receptor 1 and 8.77 at Cannabinoid receptor 2.

Regarding `Cc1c(C(=O)NC2CCCCC2)nn(-c2ccc(Cl)cc2Cl)c1-n1cccc1Cl`, the figures for the Ratio Ki in the test listed under Homo sapiens [1] and in the test listed under Homo sapiens [4] were 2.4 and 0.4, respectively. Moreover, the negative logarithm of the Ki (pKi) on Cannabinoid receptor 1 is 8.11; on Cannabinoid receptor 2 it was 7.74.

Turning to `CCc1c(C(=O)NCc2ccc(Cl)c(Cl)c2)nn(-c2ccc(Cl)cc2Cl)c1-n1c(C)ccc1C`, the figures for the Ratio Ki in the test listed under Homo sapiens [1] and in the test filed under Homo sapiens [4] were 1.06 and 0.94, respectively. The pKi on Cannabinoid receptor 1 is 7.25; on Cannabinoid receptor 2, 7.27.

Turning to `CCc1c(C(=O)NCc2ccc(Cl)c(Cl)c2)nn(-c2ccc(Cl)cc2Cl)c1-n1cccc1`, the Ratio Ki in the test filed under Homo sapiens [1] was determined as 9.3; in the test filed under Homo sapiens [4], 0.11. Also, the pKi is 7.31 on Cannabinoid receptor 1 and 6.34 at Cannabinoid receptor 2.

Regarding `Cc1c(C(=O)NCc2ccc(Cl)c(Cl)c2)nn(-c2ccc(Cl)c(Cl)c2)c1-n1cccc1Cl`, the Ratio Ki in the test listed under Homo sapiens [1] was determined as 0.73; in the test filed under Homo sapiens [4], 1.38. In addition, the negative logarithm of the Ki (pKi) was 7.13 at Cannabinoid receptor 1 and 7.27 on Cannabinoid receptor 2.

As to `CCc1c(C(=O)NC2CCCCC2)nn(-c2ccc(Cl)c(Cl)c2)c1-n1cccc1`, the Ratio Ki in the test filed under Homo sapiens [1] was found to be 0.033; in the test filed under Homo sapiens [4], 30. Also, the values for the pKi on Cannabinoid receptor 1 and on Cannabinoid receptor 2 were 7.82 and 9.29, respectively.

For `Cc1c(C(=O)NCc2ccc(Cl)c(Cl)c2)nn(-c2ccc(Cl)cc2Cl)c1-n1cc2c(c1)CCCC2`, the Ratio Ki was determined as 1.6 in the test filed under Homo sapiens [1] and 0.63 in the test filed under Homo sapiens [4]. The pKi is 7.34 at Cannabinoid receptor 1 and 7.14 on Cannabinoid receptor 2.

Take `CCc1c(C(=O)NCc2ccc(Cl)c(Cl)c2)nn(-c2ccc(Cl)c(Cl)c2)c1-n1c(C)ccc1C`: the Ratio Ki in the test filed under Homo sapiens [1] stood at 0.118; in the test filed under Homo sapiens [4], 8.49. The figures for the pKi at Cannabinoid receptor 1 and on Cannabinoid receptor 2 were 6.02 and 6.94, respectively.

With `Cc1c(C(=O)NCc2ccc(Cl)c(Cl)c2)nn(-c2ccc(Cl)cc2Cl)c1-n1c(Cl)ccc1Cl`, the Ratio Ki came to 2 in the test filed under Homo sapiens [1] and 0.49 in the test listed under Homo sapiens [4]. The pKi at Cannabinoid receptor 1 is 7.18; at Cannabinoid receptor 2, 6.87.

For the compound `CCc1c(C(=O)NC2CCCCC2)nn(-c2ccc(Cl)cc2Cl)c1-n1cccc1`, the Ratio Ki worked out at 5.3 in the test filed under Homo sapiens [1] and 0.19 in the test listed under Homo sapiens [4]. The results for the negative logarithm of the Ki (pKi) on Cannabinoid receptor 1 and on Cannabinoid receptor 2 were 8.52 and 7.80, respectively.

On to `CCc1c(C(=O)NC2CCCCC2)nn(-c2ccc(Cl)cc2Cl)c1-n1c(C)ccc1C`, for which the Ratio Ki in the test listed under Homo sapiens [1] stood at 112; in the test filed under Homo sapiens [4], 0.009. Moreover, the pKi on Cannabinoid receptor 1 is 8.17; at Cannabinoid receptor 2 it was 6.12.

For `CCc1c(C(=O)NCc2ccc(Cl)c(Cl)c2)nn(-c2ccc(Cl)c(Cl)c2)c1-n1cccc1`, the Ratio Ki in the test listed under Homo sapiens [1] is 0.065; in the test listed under Homo sapiens [4], 15.3. Besides, the pKi was 6.34 on Cannabinoid receptor 1 and 7.53 on Cannabinoid receptor 2.

With `CCc1ccc(CC)n1-c1c(C)c(C(=O)NC2CCCCC2)nn1-c1ccc(Cl)c(Cl)c1`, the Ratio Ki in the test listed under Homo sapiens [1] was determined as 3; in the test filed under Homo sapiens [4], 0.33. In addition, the figures for the pKi on Cannabinoid receptor 1 and at Cannabinoid receptor 2 were 6.87 and 6.39, respectively.

What is called pKi is the Ki on a negative log10 scale, so that one unit is a factor of ten.
